From PMC12393906 (Molecular Therapy, 2025)
pIC50, pKd: −log10 of the molar value.

Experiments:
[1] = system: ERO1α; settings: read-out: IC50 (ERO1α); cited from earlier work
[2] = biological target: ERO1α; settings: read-out: KD (ERO1α); cited from earlier work
[3] = system: lysine-specific demethylase 1; settings: cited from earlier work
[4] = system: Mao-A; settings: read-out: IC50 (Mao-A); cited from earlier work
[5] = biological target: T1, Recombinant human ERO1α (Homo sapiens, UniProt Q96HE7); assay: fluorescence-based ERO1α activity assay; format: biochemical; settings: 0.01–1 μM FAD
T1 sequence (Q96HE7 24-468): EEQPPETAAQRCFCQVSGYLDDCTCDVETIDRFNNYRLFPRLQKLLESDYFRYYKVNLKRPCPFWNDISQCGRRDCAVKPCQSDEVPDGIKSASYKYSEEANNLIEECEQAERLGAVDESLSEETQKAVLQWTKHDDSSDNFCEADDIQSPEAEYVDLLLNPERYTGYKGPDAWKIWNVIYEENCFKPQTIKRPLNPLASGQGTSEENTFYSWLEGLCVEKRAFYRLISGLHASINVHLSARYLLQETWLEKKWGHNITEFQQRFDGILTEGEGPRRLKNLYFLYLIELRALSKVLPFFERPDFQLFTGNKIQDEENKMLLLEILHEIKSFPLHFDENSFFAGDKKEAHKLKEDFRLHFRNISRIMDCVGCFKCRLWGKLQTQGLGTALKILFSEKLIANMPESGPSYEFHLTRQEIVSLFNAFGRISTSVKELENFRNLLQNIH

[6] = system: C57BL/6 mice; assay: FeCl3-induced carotid arterial thrombosis; format: in vivo, mouse; settings: iv 5 μg/g BW; 7% or 10% FeCl3
Summary of the method: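 Male and female mice, 8–12 weeks, were anaesthetised with ip ketamine/xylazine. A 2 × 2 mm filter disc carrying 1.2 μL of 7 or 10% FeCl3 was placed on the carotid artery for 2 min. Flow was monitored by Doppler flow meter. TTO was the time from disc removal to stable occlusion (no flow for 5 min).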

[7] = system: C57BL/6 mice; assay: Tail bleeding time and hemoglobin content; format: in vivo, mouse; settings: iv 5 μg/g BW

In the case of `CN(C)c1ccc(/C=C2\Oc3cc(O)ccc3C2=O)cc1` [Compound T151742], the pIC50 [1] is listed as 5.06, the pKd [2] is listed as 4.50 and the “binding to lysine-specific demethylase 1” value [3] is listed as “does not bind”. For the same compound, the pIC50 [4] was 6.00.

With `Cc1cc2nc3c(=O)[nH]c(=O)nc-3n(C[C@H](O)[C@H](O)[C@H](O)COP(=O)(O)OP(=O)(O)OC[C@H]3O[C@@H](n4cnc5c(N)ncnc54)[C@H](O)[C@@H]3O)c2cc1C` [FAD, flavin adenine dinucleotide] the “effect of exogenous FAD on ERO1α activity” value [5] was “significantly increased ERO1α activity”.

For eptifibatide, the “time to occlusion (TTO)” value [6] was “significantly prolonged TTO irrespective of the FeCl3 concentration” and the “tail bleeding times and blood loss” value [7] was “markedly increased both”.
